In ChEMBL document CHEMBL1131170 (J Med Chem, 1998):
Active and inactive are the calls of the source. The calls are words filed in the database; no cut-off is given here.

What was measured:
[1] = target: T1, Protein farnesyltransferase (Homo sapiens, UniProt P49354+P49356); assay: inhibitory activity against human Farnesyltransferase; format: protein-complex assay
In short: (§1)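 Compounds in 100% DMSO diluted 20-fold, giving 5% DMSO final. Farnesyl transfer measured; IC50 determined.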

[2] = target: T1, Protein farnesyltransferase; assay: Inhibitory activity against human Farnesyltransferase; format: protein-complex assay; in short: as §1
[3] = target: T1, Protein farnesyltransferase; assay: Inhibition of human Farnesyltransferase at 100 uM; format: protein-complex assay
[4] = target: T1, Protein farnesyltransferase; assay: Inhibition of human Farnesyltransferase using Ras-CVLS; format: protein-complex assay
[5] = target: T1, Protein farnesyltransferase; assay: (§2) Inhibition of human Farnesyltransferase; format: protein-complex assay; in short: as §1
[6] = target: T1, Protein farnesyltransferase; assay: as §2; format: protein-complex assay; settings: concentration not given here; in short: as §1
[7] = target: T1, Protein farnesyltransferase; assay: as §2; format: protein-complex assay; in short: as §1; remark: listed apart in the source
[8] = test system: HepG2; assay: Inhibition of cholesterol biosynthesis in HepG2 cells at 32 uM; format: functional; settings: Homo sapiens
In short: (§3)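 HepG2 cells seeded at 2 × 10^5/well on day 0, fed delipidated-serum medium on day 3 and again on day 5, when compounds in DMSO were added for 4 h. Labeled with [14C]acetate (3 µCi/mL) for 2 h, then saponified, acidified, petroleum ether extracted twice, TLC on silica (petroleum ether–ethyl ether–acetic acid 75:25:1), phosphor imaging; incorporation into cholesterol.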

[9] = test system: HepG2; assay: Inhibition of cholesterol biosynthesis in HepG2 cells at 81 uM; format: functional; settings: Homo sapiens; in short: as §3
[10] = Inhibition of human Geranylgeranyl transferase using Ras-CAIL
[11] = target: T1, Protein farnesyltransferase; assay: as §2; format: protein-complex assay; in short: as §1; remark: listed apart in the source
[12] = target: T1, Protein farnesyltransferase; assay: as §2; format: protein-complex assay; in short: as §1; remark: listed apart in the source
[13] = target: T1, Protein farnesyltransferase; assay: as §2; format: protein-complex assay; settings: concentration not given here; in short: as §1; remark: listed apart in the source
[14] = target: T1, Protein farnesyltransferase; assay: as §2; format: protein-complex assay; in short: as §1; remark: listed apart in the source
[15] = inhibition of human Geranylgeranyl transferase using Ras-CVIM
[16] = test system: HepG2; assay: Inhibition of cholesterol biosynthesis in HepG2 cells at 16 uM; format: functional; settings: Homo sapiens; in short: as §3
[17] = target: T1, Protein farnesyltransferase; assay: as §2; format: protein-complex assay; in short: as §1; remark: listed apart in the source
[18] = target: T1, Protein farnesyltransferase; assay: as §2; format: protein-complex assay; in short: as §1; remark: listed apart in the source
[19] = test system: HepG2; assay: Inhibition of cholesterol biosynthesis in HepG2 cells at 2.5 uM; format: functional; settings: Homo sapiens
In short: (§4)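 HepG2 cells seeded on day 0; fresh medium with delipidated serum on day 3 and again on day 5, when compounds (DMSO stocks) were added for 4 h. Extracts were separated by silica TLC (petroleum ether–ethyl ether–acetic acid 75:25:1) and quantified by phosphor imaging as cholesterol incorporation.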

[20] = test system: HepG2; assay: Inhibition of cholesterol biosynthesis in HepG2 cells at 25 uM; format: functional; settings: Homo sapiens; in short: as §4
[21] = test system: HepG2; assay: Inhibition of cholesterol biosynthesis in HepG2 cells at 42 uM; format: functional; settings: Homo sapiens; in short: as §3
[22] = test system: HepG2; assay: Inhibition of cholesterol biosynthesis in HepG2 cells at 106 uM; format: functional; settings: Homo sapiens; in short: as §3
[23] = test system: HepG2; assay: Inhibition of cholesterol biosynthesis in HepG2 cells at 21 uM; format: functional; settings: Homo sapiens; in short: as §3
[24] = target: T1, Protein farnesyltransferase; assay: Inhibition of human Farnesyltransferase, inactive at 100 uM; format: protein-complex assay

IC50 [1] [µM] | IC50 [2] [µM] | SMILES | other results
> 100 | – | CC[C@H]1CC2=CC(=O)CC[C@]2(C)C2CC[C@]3(C)C(C(C)CCCC(C)C)CCC3C21 (stereo not given in full) | –
– | 26 | COC(=O)CC[C@@]1(C)C(=O)CCC2C1C(=O)C[C@@]1(C)C2CC[C@@]12OCOC21COCO1 (stereo not given in full) | –
– | 1.2 | CC(C)CCCC(C)C1CCC2C3CCC(=O)C(CCC(=O)O)C3CC[C@]12C (stereo not given in full) | –
12 | – | CC(=O)OCC(=O)[C@@]1(O)CC[C@H]2[C@@H]3CCC4=CC(=O)CC[C@]4(C)[C@H]3C(=O)C[C@@]21C [CORTISONE ACETATE] | –
– | > 100 | CC(=O)C1CCC2C3CCC(=O)[C@](C)(CCC(=O)O)C3C(=O)C[C@]12C (stereo not given in full) | –
– | 60 | CC[C@H]1CC(=O)[C@](C)(CCC(=O)O)C2CC[C@]3(C)C(C(C)CCCC(C)C)CCC3C21 (stereo not given in full) | –
– | 40 | CC(C)CCCC(C)C1CCC2C3CCC(=O)[C@](C)(CCC(=O)O)C3CC[C@]12C (stereo not given in full) | –
48 | – | CC(C)(CC(=O)O)CC(=O)OCC(=O)[C@@]1(O)CCC2C3CCC4=CC(=O)CC[C@]4(C)[C@@]3(F)[C@@H](O)C[C@@]21C (stereo not given in full) | –
– | 0.04 | CC(C)CCCC(C)C1CCC2C3C(CC[C@]12C)[C@@](C)(C[C@@H](CC(=O)O)C(=O)O)C(=O)C[C@@H]3C (stereo not given in full) | –
– | – | CC(CCC(=O)O)C1CC[C@H]2[C@@H]3CCC4CC(=O)CC[C@]4(C)[C@H]3CC(=O)[C@]12C (stereo not given in full) | inhibition [3]: 33%
– | – | CC(=O)OCC(=O)[C@@]1(O)CCC2C3CCC4=CC(=O)CC[C@]4(C)C3CC[C@@]21C (stereo not given in full) | inhibition [3]: 6%
> 100 | – | CCC(CC)C(=O)OCC(=O)[C@@]1(O)CCC2C3CCC4=CC(=O)CC[C@]4(C)C3[C@@H](O)C[C@@]21C (stereo not given in full) | –
50 | – | C[C@]12CCC(=O)C=C1CCC1C2C(=O)C[C@@]2(C)C1CC[C@]2(O)C(=O)COC(=O)CC(CC(=O)O)C(=O)O (stereo not given in full) | –
1.2 | – | C[C@]12C=C(C=O)C(=O)C=C1CCC1C2C(=O)C[C@@]2(C)C1CC[C@@]21OCOC12COCO2 (stereo not given in full) | –
– | – | C[C@H](CCC(O)C(C)(C)O)[C@H]1CC[C@@]2(C)C3=C(CC[C@]12C)[C@@]1(C)C[C@@H](OC(=O)CC(C)(O)CC(=O)O)C(=O)C(C)(C)[C@@H]1CC3 (stereo not given in full) [CLAVARIC ACID] | IC50 [4]: 0.35 µM; FPTase activity (fM ug-1 min-1) [5]: 7340; inhibition ([5]; concentration not given here): 70%; inhibition [6]: 84%; FPTase activity (fM ug-1 min-1) [7]: 592; inhibition at 32 µM [8]: 0%; inhibition at 81 µM [9]: 69%; IC50 [10]: 21 µM; FPTase activity (fM ug-1 min-1) [11]: 694; FPTase activity (fM ug-1 min-1) [12]: 3330; inhibition [13]: 81%; FPTase activity (fM ug-1 min-1) [14]: 3340; IC50 [15]: > 50 µM; inhibition at 16 µM [16]: 0%; FPTase activity (fM ug-1 min-1) [17]: 2390
> 100 | – | CCOC(=O)C[C@@H]1C[C@@]2(C)C(=CC1=O)CCC1C3CCC(C(C)CCCC(C)C)[C@@]3(C)CCC12 (stereo not given in full) | –
– | – | CC(=O)OCC(=O)[C@@]1(O)CCC2C3CCC4=CC(=O)CC[C@]4(C)C3[C@@H](O)C[C@@]21C (stereo not given in full) | inhibition [3]: 6%
12 | – | CC(C)=CCCC(C)C1CC[C@@]2(C)C3=C(CC[C@]12C)[C@@]1(C)CCC(=O)C(C)(C)C1CC3 (stereo not given in full) | –
– | 21 | CC(C)CCCC(C)C1CCC2C3CC[C@@H](C(=O)O)[C@](C)(CCC(=O)O)C3CC[C@]12C (stereo not given in full) | –
– | > 100 | C[C@]1(C(=O)O)C(=O)CCC2C1C(=O)C[C@@]1(C)C2CC[C@@]12OCOC21COCO1 (stereo not given in full) | –
– | – | CC(C)CCCC(C)C1CCC2C3CCC(=O)[C@](C)(C[C@@H](CC(=O)O)C(=O)O)C3CC[C@]12C (stereo not given in full) | IC50 [18]: 0.19 µM

IC50 [1] [µM] | IC50 [2] [µM] | SMILES | other results
– | 31 | CC(CCC(=O)O)C1CCC2C3C(CC[C@]12C)[C@@](C)(CCC(=O)O)C(=O)C[C@@H]3C (stereo not given in full) | –
– | 29 | C[C@]1(CCC(=O)O)C(=O)CCC2C1C(=O)C[C@@]1(C)C2CC[C@@]12OCOC21COCO1 (stereo not given in full) | –
15 | – | CC(C)C(=O)OCC(=O)[C@@]1(O)CCC2C3CCC4=CC(=O)CC[C@]4(C)C3C(=O)C[C@@]21C (stereo not given in full) | –
– | – | CC(CCCC(C)(C)O)[C@H]1CC[C@H]2C3CC=C4C[C@@H](O)CC[C@]4(C)[C@H]3CC[C@]12C (stereo not given in full) | inhibition at 2.5 µM [19]: 87%; inhibition at 25 µM [20]: 90%
15 | – | C[C@H](CCC(O)C(C)(C)O)[C@H]1CC[C@@]2(C)C3=C(CC[C@]12C)[C@@]1(C)C[C@@H](O)C(=O)C(C)(C)[C@@H]1CC3 (stereo not given in full) [CLAVARINONE] | inhibition at 42 µM [21]: 74%; IC50 [4]: 8 µM; inhibition at 106 µM [22]: 97%; inhibition at 21 µM [23]: 59%; IC50 [10]: 35 µM; IC50 [15]: > 50 µM
– | 3 | CC[C@H]1CC(=O)[C@](C)(C[C@@H](CC(=O)O)C(=O)O)C2CC[C@]3(C)C(C(C)CCCC(C)C)CCC3C21 (stereo not given in full) | –
– | – | CC(C)(CC(=O)O)CC(=O)OCC(=O)[C@@]1(O)CCC2C3CCC4=CC(=O)C=C[C@]4(C)[C@@]3(F)[C@@H](O)C[C@@]21C (stereo not given in full) | inhibition [3]: 63%
> 100 | – | C[C@@H]1CC2C3CCC4=CC(=O)C=C[C@]4(C)C3C(=O)C[C@]2(C)[C@]12OCOC21COCO1 (stereo not given in full) | –
– | > 100 | CCOC(=O)C[C@H](C[C@@]1(C)C(=O)CCC2C3CCC(C(C)CCCC(C)C)[C@@]3(C)CCC21)C(=O)O (stereo not given in full) | –
– | – | C[C@]12C=CC(=O)C=C1CC[C@@H]1[C@@H]2[C@@H](O)C[C@@]2(C)[C@H]1CC[C@]2(O)C(=O)COC(=O)CCC(=O)O | inhibition [3]: 36%
24 | – | C[C@]12CCC(=O)C=C1CCC1C2C(=O)C[C@@]2(C)C1CCC2(O)C(=O)COC(=O)CCC(=O)O (stereo not given in full) | –
> 100 | – | COC(=O)CC[C@@]1(C)C(=O)C[C@H](C)C2C3CCC(C(C)CCCC(C)C)[C@@]3(C)CCC21 (stereo not given in full) | –
– | – | C[C@]12CCC(=O)C=C1CC[C@@H]1[C@@H]2[C@@H](O)C[C@@]2(C)[C@H]1CC[C@]2(O)C(=O)COC(=O)CCC(=O)O | inhibition [3]: 46%
– | 40 | CCOC(=O)C[C@H](C[C@@]1(C)C(=O)C[C@H](CC)C2C3CCC(C(C)CCCC(C)C)[C@@]3(C)CCC21)C(=O)O (stereo not given in full) | –
– | 0.9 | CC(C)CCCC(C)C1CCC2C3C(CC[C@]12C)[C@@](C)(CCC(=O)O)C(=O)C[C@@H]3C (stereo not given in full) | –
> 100 | – | CC(C)CCCC(C)C1CCC2C3CCC4=CC(=O)[C@H](CC(=O)O)C[C@]4(C)C3CC[C@]12C (stereo not given in full) | –
56 | – | CCC(CC)C(=O)OCC(=O)[C@@]1(O)CCC2C3CCC4=CC(=O)CC[C@]4(C)C3C(=O)C[C@@]21C (stereo not given in full) | –
96 | – | C[C@H]1CC2C3CCC4=CC(=O)C=C[C@]4(C)C3C(=O)C[C@]2(C)[C@]12OCOC21COCO1 (stereo not given in full) | –
38 | – | C[C@]12C=C(C3OCCO3)C(=O)C=C1CCC1C2C(=O)C[C@@]2(C)C1CC[C@@]21OCOC12COCO2 (stereo not given in full) | –
– | – | CC(C)CCCC(C)C1CCC2C3CC=C4C(C)(C)C(=O)CC[C@]4(C)C3CC[C@]12C (stereo not given in full) | inhibition [24]: inactive
– | 40 | CC(C)C(=O)OCC(=O)C1CCC2C3CCC(=O)[C@](C)(CCC(=O)O)C3C(=O)C[C@]12C (stereo not given in full) | –

SMILES | IC50 [1] [µM] | IC50 [2] [µM] | other results
C[C@]12CC(=O)C3C(CCC4=CC(=O)CC[C@@]43C)C1CCC2C(=O)CO (stereo not given in full) | > 100 | – | –
CC(=O)OCC(=O)[C@@]1(O)C(C)CC2C3CCC4=CC(=O)C=C[C@]4(C)C3=CC[C@@]21C (stereo not given in full) | 40 | – | –
